# An excerpt weighted towards active compounds, which were near 1.9% of everything screened.
# M4 PAM – positive allosteric modulators of human muscarinic M4 receptor. P08173. CHO-K1 hM4/Gqi5, Fluo-8 calcium fluorescence, ACh EC20; 0% = ACh EC20, 100% = maximal ACh. activation, % at 3 µM. 0.4% of 360,000 active. AID 624126;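 active = activation above its plate's cutoff, the mean activation of sample wells plus 3 SD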
# Target sequence (P08173 whole entry, looked up): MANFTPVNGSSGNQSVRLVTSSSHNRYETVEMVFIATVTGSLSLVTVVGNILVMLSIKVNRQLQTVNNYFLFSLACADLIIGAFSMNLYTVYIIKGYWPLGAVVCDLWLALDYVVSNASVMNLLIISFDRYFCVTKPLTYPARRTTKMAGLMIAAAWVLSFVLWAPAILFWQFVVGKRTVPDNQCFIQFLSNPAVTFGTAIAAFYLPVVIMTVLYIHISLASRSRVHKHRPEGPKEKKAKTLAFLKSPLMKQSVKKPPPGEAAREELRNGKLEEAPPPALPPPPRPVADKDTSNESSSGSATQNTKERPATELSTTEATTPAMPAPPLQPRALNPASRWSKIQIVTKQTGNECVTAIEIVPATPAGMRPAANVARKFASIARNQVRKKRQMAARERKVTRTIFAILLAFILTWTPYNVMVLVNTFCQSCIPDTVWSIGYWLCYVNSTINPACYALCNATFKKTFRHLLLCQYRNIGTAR
# CHRM4 antagonist – antagonists of human muscarinic M4 receptor (CHRM4) | CHO-hM4 cells, ACh EC80, Fluo-8 calcium fluorescence | inhibition, % at 3 µM | 0.73% of 360,000 active | AID 624125;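 active = inhibition above its plate's cutoff, the mean inhibition of sample wells plus 3 SD, cut at about 27% in these data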;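 note: 0% = acetylcholine EC80 with DMSO and 100% = DMSO without agonist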
# CHRM4 agonist – CHRM4 agonism in calcium assay | P08173 | CHO-K1 hM4/Gqi5, Fluo-8 calcium fluorescence; vehicle 0%, full acetylcholine response 100% | activation, % at 3 µM | 0.14% of 360,000 active | AID 624127;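 active = activation above the run mean over all test wells plus 3 SD, cut at about 32% in these data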;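 note: peak over basal fluorescence ratio per well then scaled between controls; 0% = DMSO wells and 100% = acetylcholine at EC100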
# M5 antag – CHRM5 antagonism in calcium assay | P08912 | CHO-hM5 cells, Fluo-8 calcium fluorescence, ACh EC80 | inhibition, % at 3 µM | 0.59% of 360,000 active | AID 624040;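 active = inhibition above a per-plate cutoff, the mean of that plate's test compounds plus 3 SD, cut at about 27% in these data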;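 note: 0% = acetylcholine EC80 with DMSO and 100% = DMSO without agonist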
# M5 PAM – CHRM5 positive allosteric modulation; AID 624038; CHO-K1 hM5, Fluo-8 calcium, ACh EC20 PAM; 0% = ACh EC20, 100% = ACh EC100; activation, % at 3 µM; 0.3% of 360,000 active; P08912;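 active = activation above the run cutoff, the mean activation of all test compounds plus 3 SD, cut at about 18% in these data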
#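 System: CHO-K1 hM5 cells. Reagent: acetylcholine, EC20 level. Compound dosing: single dose, 3 µM nominal final test concentration. Timing: Post-acetylcholine fluorescence recording 140 s. Detection: Fluo-8 calcium fluorescence. Read-out: % activation, ACh-normalized. Benchmarks: ACh EC20 and EC100 wells. Repeats: singlicate, one well per test compound.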
# M5 ag – agonists of human muscarinic M5 receptor (CHRM5). P08912. CHO-K1 hM5 cells, Fluo-8 calcium fluorescence; 0% DMSO wells, 100% maximal acetylcholine response. activation, % at 3 µM. 0.19% of 360,000 active. AID 624037;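 active = activation above the run's mean over test compounds plus 3 SD, cut at about 23% in these data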;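 note: signal is peak over basal fluorescence ratio across the kinetic read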
# Active calls of the source: *; ! = not active in a repeat.
SMILES,M4 PAM,CHRM4 antagonist,CHRM4 agonist,M5 antag,M5 PAM,M5 ag
COc1cccc(C2C(C(=O)c3cccs3)=C(O)C(=O)N2c2cc(C)on2)c1 (stereo unspecified),6,-15,0,2,26*,2
COC(=O)C1(C)CCCC2(C)C3CCC(C(C)C)C(CO)C3C(CO)CC12 (stereo unspecified),-12,29*,22,24,-23,7
N#Cc1c(N)c(C#N)c(-c2ccc(O)cc2)c2c1CCCC2,5,1,8,3,-2,0
CCOc1ccc(OCCC(=O)OCC(=O)Nc2ccc(C)c(S(=O)(=O)N3CCCCC3)c2)cc1,-6,7,24,27*,-23,5
N#C/C(=N\Nc1ccc([N+](=O)[O-])cc1)C(N)=S,-23,-2,10,30*,-20,7
CN1CCN(CCC(=O)N2c3ccccc3Sc3ccc(Cl)cc32)CC1,-20,21,0,9,-15,-7
CCN(C(=O)c1ccc(=O)[nH]c1)c1c(N)n(Cc2ccccc2)c(=O)[nH]c1=O,22*,5,1,15,0,0
CC(=O)Nc1ccc(NC(=O)c2nc(S(=O)(=O)Cc3cccc(C)c3)ncc2Cl)cc1,-7,18,0,17,-7,-6
CC(C)(c1ccccc1)c1ccc(OCc2ccc(C(=O)O)o2)cc1,0,2,1,4,0,4
CC(C)CCNC(=O)NC(=O)COc1ncnc2sccc12,15,-2,0,-16,13,7
CCCCCCCCCCOC(=O)Cn1c(COc2ccccc2OC)[n+](C)c2ccccc21,-16,58*,7,45*,-30,-25
Cc1c(CCOC(=O)c2cc([N+](=O)[O-])cc([N+](=O)[O-])c2)sc[n+]1CC(=O)c1ccccc1,-9,4,1,3,4,-15
COc1cc(C(=O)COC(=O)c2cc([N+](=O)[O-])ccc2N2CCOCC2)ccc1OC(F)F,-4,28*,2,7,-9,-6
Cc1cccc(NC(=O)CSc2nnc3ccc(-c4cccnc4)nn23)c1,-1,-7,3,-5,-1,-2
COc1ccccc1C(=O)N1CCN(C(=O)[C@H]2O[C@@H](n3ccc(=O)[nH]c3=O)[C@H](O)[C@@H]2O)CC1,21*,-10,1,-17,6,1
COc1ccc(CN(CC(=O)NCc2ccc3c(c2)OCO3)C(=O)c2csnn2)cc1,-6,3,4,2,0,-2
O=C(O)CCCCCN1C(=O)/C(=C/c2cn(-c3ccccc3)nc2-c2cccs2)SC1=S,-1,4,1,6,3,4
COC(=O)c1ccc(C(=O)NC2CCSc3ccccc32)cc1 (stereo unspecified),-2,6,1,-6,2,-4
Fc1ccc(C(CCCn2nnc(-c3cccnc3)n2)c2ccc(F)cc2)cc1,-18,29*,6,22,-54,-10
Cc1[nH]c(=O)sc1C(=O)NCc1ccc([N+](=O)[O-])cc1,-2,-3,1,1,-6,1
COc1ccc(-c2nn(-c3ccccc3)cc2C(=O)NC(=S)NNC(=O)c2ccncc2)cc1,-12,8,33*,9,-9,13
Cc1ccsc1C(=O)N1CCCC(C)(C(=O)O)C1 (stereo unspecified),1,-7,0,-1,-3,2
CCOc1ccc(NS(=O)(=O)c2ccc(C(=O)NCc3ccccn3)cc2)cc1,-9,-2,22,4,-12,32*
Cc1ccc(C)c(N2CCN(C(=O)c3ccc(CS(=O)Cc4cccc(Cl)c4)o3)CC2)c1 (stereo unspecified),-8,-7,12,9,-7,-4
CCCCn1nnnc1C(c1cc2ccccc2o1)N1CCN(C(=O)OCC)CC1 (stereo unspecified),5,-4,3,2,-4,3
SMILES,M4 PAM,CHRM4 antagonist,CHRM4 agonist,M5 antag,M5 PAM,M5 ag
NCCCC(=O)N1c2ccccc2Sc2ccccc21,-14,42*,1,67*,-24,-4
CC1CN(C(=O)c2ccc(NS(=O)(=O)c3ccc(C(C)(C)C)cc3)cc2)CC(C)O1 (stereo unspecified),-6,12,33*,2,-4,48*
Fc1ccc([C@@H]2CCNC[C@H]2COc2ccc3c(c2)OCO3)cc1,-17,34*!,15,30*!,-19,7
O=C(NCCc1ccc(Cl)cc1)C1CCCO1 (stereo unspecified),-19,97*,0,61*,-23,-10
Cn1ccnc1SCC(=O)NC1CCCCC1,13,3,0,1,-3,0
O=C(Nc1ccc(OC(F)F)cc1)Nc1cccc(C(F)(F)F)c1,-19,12,13,37*,-18,5
COc1ccc(NC(=O)Nc2cccc(OC)c2)cc1,-1,5,6,2,-3,2
CCN(CC)CCn1c(NCc2cccc(OC)c2OC)nc2ccccc21,0,9,0,31*,-11,-5
NC(Cc1ccc(Cl)cc1)c1csc(NC(=O)Nc2ccccc2)n1 (stereo unspecified),-2,27*,28,7,1,4
CCCn1c(=O)c(C(=O)Nc2ccccc2N)c(O)c2ccccc21,1,3,0,0,-1,-1
COC(=O)c1sccc1NC(=O)Nc1cc(C)cc(C)c1,-4,16,-2,29*,-10,-6
CCC(C)[C@H](NC(=O)N1CC(=O)Nc2ccccc21)C(=O)N1CCC[C@@H]1C(=O)O (stereo partly specified),-1,-14,0,5,-3,1
CCOc1cc2c3c(c1)C(C)=CC(C)(C)N3C(=O)C2=O,-3,-17,-2,12,-26,56*
COc1cccc(OCc2cc(C(=O)N(C)C3CCCCC3)no2)c1,4,-7,4,0,0,-1
CN1C[C@@H]2C(c3ccccc3)C3(c4cccnc4)CC2(C3)[C@H]1c1ccccc1 (stereo partly specified),-15,57*,0,31*,-41,-10
Cc1onc(-c2c(F)cccc2Cl)c1C(=O)Nc1nnc(C(F)(F)F)s1,-3,1,15,29*,-12,6
COc1cccc(NC(=O)Nc2ccc3nsnc3c2)c1,-12,9,21,54*,-16,5
COCCC(=O)N1CCC(Oc2ccc(C(=O)NC3CCOC(C)(C)C3)cc2)CC1 (stereo unspecified),-6,6,-1,17,-4,0
CSc1nc(O)c(C(c2ccc(OC(C)C)cc2)c2c(O)nc(SC)[nH]c2=O)c(=O)[nH]1,-31,2,15,25,-25,-2
Cc1ccc(N(C)S(=O)(=O)c2cccc(C(=O)OCC(=O)c3c(N)n(C)c(=O)n(C)c3=O)c2)cc1,-11,30*,22,14,-33,3

# Screening results deposited in PubChem BioAssay by The Scripps Research Institute Molecular Screening Center.
